Measurements from ChEMBL document CHEMBL5107950, “Structure-based design of haloperidol analogues as inhibitors of acetyltransferase Eis from Mycobacterium tuberculosis to overcome kanamycin resistance” (RSC Med Chem, 2021).
Values after ≈ are worked out from the molar mass of the structure shown. Active and inactive are the calls of the source. The calls are words filed in the database; no cut-off is given here.

Assays:
[1] = tested on: Mycobacteroides abscessus; experiment: Antibacterial activity against Mycobacterium abscessus ATCC 19977 assessed as inhibition of bacterial growth incubated upto 3 weeks hrs by resazurin dye based double-dilution method; assay type: functional; conditions: ATCC 19977, 504 h
Method in brief: (§1)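 Double-dilution broth MIC. Media: M. smegmatis, Mueller-Hinton; M. abscessus, 7H9 + 0.05% Tween80 + 0.4% glycerol; mc²6230, 7H9 + 0.05% tyloxapol, 0.5% glycerol, 10% OADC, 0.2% casamino acids, 24 µg/mL pantothenate; other mycobacteria, 7H9 + 0.05% Tween80, 0.4% glycerol, 10% ADC. Inoculum from agar set to 0.5 McFarland, then diluted 1:100.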

[2] = tested on: Mycolicibacterium smegmatis; experiment: Synergistic antibacterial activity against Mycobacterium smegmatis mc2 155 assessed as fold reduction in MIC value at 8 ug/ml in presence of spectinomycin by checkerboard assay; assay type: functional; conditions: dose 8 µg/ml
[3] = tested on: Mycobacterium tuberculosis; experiment: Potentiation of kanamycin-induced antibacterial activity against Mycobacterium tuberculosis K204 assessed as kanamycin MIC incubated for 1 day followed by kanamycin addition for 6 days and by Alamar blue assay; assay type: functional; conditions: K204, 168 h, time 7 day
Method in brief: (§2)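 Mtb in 7H9 + 10% ADC, 0.05% Tween 80, 0.4% glycerol at 37 °C. Inoculum adjusted to OD600 0.2, diluted 1:25. Cells preincubated 24 h at 37 °C with compound (100 µL of 200 µM solution). KAN then added: H37Rv at 2.5 and 1.25 µg/mL; K204 at 10, 5, 2.5, 1.25 µg/mL. Incubated 6 days, AlamarBlue added, colour read at 24 and 48 h. MIC = lowest KAN with no colour change. At least twice in duplicate.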

[4] = tested on: Mycobacterium intracellulare; experiment: Antibacterial activity against Mycobacterium intracellulare ATCC 13950 in presence of spectinomycin by checkerboard assay; assay type: functional, organism-based
Method in brief: (§3)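 Checkerboard in 96-well plates. Antibiotic two-fold serially diluted along columns, haloperidol derivative two-fold along rows. Bacteria prepared as for the MIC determination. MICs alone and in combination used to calculate FICI. At least duplicate independent trials.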

[5] = tested on: Mycobacterium tuberculosis; experiment: Antibacterial activity against Mycobacterium tuberculosis H37Ra ATCC NRS22 assessed as inhibition of bacterial growth incubated upto 3 weeks hrs by resazurin dye based double-dilution method; assay type: functional; conditions: H37Ra ATCC NRS22, 504 h; method in brief: as §1
[6] = tested on: Mycolicibacterium smegmatis; experiment: Antibacterial activity against Mycobacterium smegmatis mc2 155 assessed as inhibition of bacterial growth incubated upto 3 weeks hrs by resazurin dye based double-dilution method; assay type: functional; conditions: mc2 155, 504 h; method in brief: as §1
[7] = tested on: Mycobacteroides abscessus; experiment: Synergistic antibacterial activity against Mycobacterium abscessus ATCC 19977 assessed as reduction in bacterial growth presence of spectinomycin by checkerboard assay; assay type: functional, organism-based; method in brief: as §3
[8] = tested on: Mycobacteroides abscessus; experiment: Synergistic antibacterial activity against Mycobacterium abscessus ATCC 19977 in presence of clofazimine by checkerboard assay; assay type: functional, organism-based; method in brief: as §3
[9] = tested on: Mycolicibacterium smegmatis; experiment: Synergistic antibacterial activity against Mycobacterium smegmatis mc2 155 assessed as fold reduction in MIC value at 8 ug/ml in presence of clarithromycin by checkerboard assay; assay type: functional; conditions: dose 8 µg/ml
Mycobacterium avium [10] = experiment: Antibacterial activity against Mycobacterium avium ATCC 25921 in presence of clarithromycin by checkerboard assay; assay type: functional, organism-based; method in brief: as §3
[11] = tested on: Mycolicibacterium smegmatis; experiment: Synergistic antibacterial activity against Mycobacterium smegmatis mc2 155 assessed as fold reduction in MIC value at 8 ug/ml in presence of clofazimine by checkerboard assay; assay type: functional, organism-based; conditions: dose 8.0 µg/ml
[12] = tested on: Mycobacterium tuberculosis; experiment: Potentiation of kanamycin-induced antibacterial activity against Mycobacterium tuberculosis H37Rv assessed as kanamycin MIC incubated for 1 day followed by kanamycin addition for 6 days and by Alamar blue assay; assay type: functional; conditions: 168 h, time 7 day; method in brief: as §2
[13] = tested on: Mycobacterium tuberculosis; experiment: Synergistic antibacterial activity against Mycobacterium tuberculosis H37Ra ATCC NRS22 in presence of spectinomycin by checkerboard assay; assay type: functional, organism-based; method in brief: as §3
[14] = tested on: Mycobacterium intracellulare; experiment: Antibacterial activity against Mycobacterium intracellulare ATCC 13950 in presence of clofazimine by checkerboard assay; assay type: functional, organism-based; method in brief: as §3
Mycobacterium avium [15] = experiment: Antibacterial activity against Mycobacterium avium ATCC 25921 in presence of clofazimine by checkerboard assay; assay type: functional, organism-based; method in brief: as §3
[16] = tested on: Mycobacteroides abscessus; experiment: Synergistic antibacterial activity against Mycobacterium abscessus ATCC 19977 in presence of clarithromycin by checkerboard assay; assay type: functional, organism-based; method in brief: as §3
Mycobacterium avium [17] = experiment: Antibacterial activity against Mycobacterium avium ATCC 25921 assessed as inhibition of bacterial growth incubated upto 3 weeks hrs by resazurin dye based double-dilution method; assay type: functional; conditions: ATCC 25921, 504 h; method in brief: as §1
Mycobacterium avium [18] = experiment: Antibacterial activity against Mycobacterium avium ATCC 25921 in presence of spectinomycin by checkerboard assay; assay type: functional, organism-based; method in brief: as §3
N-acetyltransferase Eis [19] = molecular target: T1, N-acetyltransferase Eis (Mycobacterium tuberculosis (strain ATCC 25618 / H37Rv), UniProt P9WFK7); experiment: Inhibition of Mycobacterium tuberculosis Eis assessed as Eis-mediated kanamycin acetylation preincubated for 10 mins followed by substrate addition and measured for 2 to 5 mins using acetyl-CoA as substrate in presence of kanamycin by UV-Vis spectroscopy analysis
T1 sequence (P9WFK7 whole entry): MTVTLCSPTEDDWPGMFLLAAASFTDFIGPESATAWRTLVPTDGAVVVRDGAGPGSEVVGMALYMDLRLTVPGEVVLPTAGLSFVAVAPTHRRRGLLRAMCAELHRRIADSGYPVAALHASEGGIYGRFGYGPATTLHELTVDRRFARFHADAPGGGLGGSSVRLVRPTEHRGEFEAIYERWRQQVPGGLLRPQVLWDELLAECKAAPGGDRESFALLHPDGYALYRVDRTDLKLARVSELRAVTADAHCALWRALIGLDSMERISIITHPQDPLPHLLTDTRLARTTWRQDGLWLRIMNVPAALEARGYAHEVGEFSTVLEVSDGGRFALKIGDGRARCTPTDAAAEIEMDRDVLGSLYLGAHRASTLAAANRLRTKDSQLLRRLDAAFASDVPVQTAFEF
Method in brief: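 Recombinant Eis (1 µM) mixed with KAN (400 µM) in 50 mM Tris-HCl pH 8.0 and preincubated 10 min with 5-fold serially diluted inhibitor (10% DMSO in buffer). Reaction started with AcCoA and DTNB (2 mM each, as added). Absorbance read every 30 s for 20 min. Initial rates (first 2-5 min) fitted to Hill plot for IC50. At least triplicate.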

[20] = tested on: Mycobacterium intracellulare; experiment: Antibacterial activity against Mycobacterium intracellulare ATCC 13950 assessed as inhibition of bacterial growth incubated upto 3 weeks hrs by resazurin dye based double-dilution method; assay type: functional; conditions: ATCC 13950, 504 h; method in brief: as §1
[21] = tested on: Mycobacterium intracellulare; experiment: Antibacterial activity against Mycobacterium intracellulare ATCC 13950 in presence of clarithromycin by checkerboard assay; assay type: functional, organism-based; method in brief: as §3
N-acetyltransferase Eis [22] = molecular target: T1, N-acetyltransferase Eis; experiment: Competitive inhibition of Mycobacterium tuberculosis Eis assessed as reduction in Eis-mediated kanamycin acetylation preincubated for 10 mins followed by substrate addition and measured for 2 to 5 mins using acetyl-CoA as substrate in presence of kanamycin by Lineweaver-Burk plot analysis
Method in brief: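 Same DTNB-coupled Eis acetylation assay used for IC50, run as Michaelis-Menten kinetics with inhibitor at 0-1 μM. Vmax and Km from these fits used to determine mode of inhibition. Quadruplicate.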

J774.A1 [23] = experiment: Cytotoxicity against mouse J774.A1 cells assessed as reduction in cell viability at 25 uM incubated for 24 hrs by resazurin assay; assay type: toxicity, cell-based; conditions: j774.a1, 24 h
Method in brief: (§4)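 Resazurin viability assay in DMEM + 10% FBS, 1% penicillin/streptomycin, 37 °C, 5% CO₂. Seeding: HEK-293 and J774A.1 at 1×10^4 cells/mL, A549 at 5×10^3 cells/mL. After 24 h, compounds added (0.78-200 μM, 0.5% DMSO final). Resazurin added 24 h later, read after 6 h. 1% Triton X as positive control. Quadruplicate.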

[24] = tested on: Mycobacterium tuberculosis; experiment: Antibacterial activity against Mycobacterium tuberculosis K204 assessed as inhibition of bacterial growth at 100 uM incubated for 24 hrs by Alamar blue assay; assay type: functional, organism-based
A549 [25] = experiment: Cytotoxicity against human A549 cells assessed as reduction in cell viability at 25 uM incubated for 24 hrs by resazurin assay; assay type: toxicity, cell-based; conditions: a549, 24 h; method in brief: as §4
Escherichia coli = experiment: Antibacterial activity against Escherichia coli MC1061 assessed as inhibition of bacterial growth incubated upto 3 weeks hrs by resazurin dye based double-dilution method; assay type: functional, organism-based
[26] = Metabolic stability in mouse liver microsomes at 2 to 4 uM incubated for 30 mins by LC-MS/MS analysis; assay type: ADME, Microsome; conditions: dose 2-4 µM, read-out: Stability
HEK293 [27] = experiment: Cytotoxicity against human HEK293 cells assessed as reduction in cell viability at 25 uM incubated for 24 hrs by resazurin assay; assay type: toxicity, cell-based; conditions: hek293, 24 h; method in brief: as §4
[28] = tested on: Mycobacterium tuberculosis; experiment: Antibacterial activity against Mycobacterium tuberculosis H37Rv assessed as inhibition of bacterial growth at 100 uM incubated for 24 hrs by Alamar blue assay; assay type: functional, organism-based
[29] = Metabolic stability in human liver microsomes at 2 to 4 uM incubated for 30 mins by LC-MS/MS analysis; assay type: ADME, Microsome; conditions: dose 2-4 µM, read-out: Stability
J774.A1 [30] = experiment: Cytotoxicity against mouse J774.A1 cells assessed as reduction in cell viability at 100 uM incubated for 24 hrs by resazurin assay; assay type: toxicity, cell-based; conditions: j774.a1, 24 h; method in brief: as §4
HEK293 [31] = experiment: Cytotoxicity against human HEK293 cells assessed as reduction in cell viability at 200 uM incubated for 24 hrs by resazurin assay; assay type: toxicity, cell-based; conditions: hek293, 24 h; method in brief: as §4
A549 [32] = experiment: Cytotoxicity against human A549 cells assessed as reduction in cell viability at 100 to 200 uM incubated for 24 hrs by resazurin assay; assay type: toxicity, cell-based; conditions: a549, 24 h, dose 100-200 µM; method in brief: as §4

In the case of `O=C(CCCN1CCC(O)(c2ccc(F)cc2)CC1)c1ccc(Cl)cc1`, the MIC [1] is reported as over 62.5 µM, the “fold change (FC)” value [2] is reported as 16 and the MIC [3] is reported as 10 mg/L. The Activity [4] was “Active”, the MIC [5] was over 62.5 µM and the MIC [6] was over 62.5 µM. The Activity [7] was “Active”, the Activity [8] was “Active” and the “fold change (FC)” value [9] was 4. For the same molecule, the Activity (Mycobacterium avium [10]) was “Active”, the Activity [11] was “Active” and the MIC [12] was at most 1.25 mg/L. For the same molecule, the Activity [13] was “Active”, the Activity [14] was “Active” and the Activity (Mycobacterium avium [15]) was “Active”. The Activity [16] was “Active”, the MIC (Mycobacterium avium [17]) was over 62.5 µM and the Activity (Mycobacterium avium [18]) was “Active”. The IC50 (N-acetyltransferase Eis [19]) was 2.6 µM, the MIC [20] was over 62.5 µM and the Activity [21] was “Active”.
For `O=C(CCCN1CCC(O)(c2ccc(Br)cc2)CC1)c1ccc(F)cc1` [BROMPERIDOL], the MIC [1] was over 62.5 µM, the “fold change (FC)” value [2] was 16 and the MIC [3] was 5 mg/L. For the same molecule, the MIC [5] was over 62.5 µM, the MIC [6] was over 62.5 µM and the “fold change (FC)” value [9] was 4. It also gave an MIC [12] of at most 1.25 mg/L, an MIC (Mycobacterium avium [17]) of 62.5 µM (≈ 26.3 µg/mL) and an IC50 (N-acetyltransferase Eis [19]) of 0.52 µM. For the same molecule, the Ki (N-acetyltransferase Eis [22]) was 0.24 µM and the MIC [20] was 62.5 µM (≈ 26.3 µg/mL).
For `CC(C)(C)c1ccc(C(=O)CCCN2CCC(O)(c3ccc(Br)cc3)CC2)cc1`, the MIC [1] was over 62.5 µM, the Activity (J774.A1 [23]) was “Toxic” and the “fold change (FC)” value [2] was 16. For the same molecule, the MIC [5] was 3.9 µM (≈ 1.79 µg/mL), the MIC [6] was 15.6 µM (≈ 7.15 µg/mL) and the inhibition [24] was “Active”. The Activity (A549 [25]) was “Toxic”, the “fold change (FC)” value [9] was 4 and the inhibition (Escherichia coli) was “Active”. For the same molecule, the remaining at 0.5 h [26] was 58%, the Activity (HEK293 [27]) was “Toxic” and the inhibition [28] was “Active”. The remaining at 0.5 h [29] was 56%, the MIC (Mycobacterium avium [17]) was 7.8 µM (≈ 3.58 µg/mL) and the IC50 (N-acetyltransferase Eis [19]) was over 200 µM. It also gave an MIC [20] of 7.8 µM (≈ 3.58 µg/mL).
`O=C(CCCN1CCC(O)(c2ccc(Cl)cc2)CC1)c1ccc(Br)cc1` gave an MIC [1] of over 62.5 µM, an MIC [3] of over 10 mg/L and an MIC [5] of 31.3 µM (≈ 13.7 µg/mL). For the same molecule, the MIC [6] was over 62.5 µM, the Activity (J774.A1 [30]) was 100% and the MIC [12] was at most 1.25 mg/L. The MIC (Mycobacterium avium [17]) was over 62.5 µM, the Activity (HEK293 [31]) was “Non-Toxic” and the Activity (A549 [32]) was 70%. For the same molecule, the IC50 (N-acetyltransferase Eis [19]) was over 200 µM and the MIC [20] was over 62.5 µM.
